Reference: ChEMBL document CHEMBL3352165 (Eur J Med Chem, 2014)
Calls of active or inactive are those of the source. No cut-off for these calls is given here.

Columns and labels:
[1] = target: T1, Epidermal growth factor receptor (Homo sapiens, UniProt P00533); assay: Inhibition of HER1 (unknown origin) assessed as reduction in autophosphorylation by ELISA method
[2] = AUC (0 to infinity) in Beagle dog at 240 mg/kg, po dosed for 14 days by LC/MS/MS method; assay type: ADME, organism-based, Canis lupus familiaris; set-up: time infinity, dose 240 mg/kg, route oral; conditions: plasma
Outline: (§1)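 Beagle dogs (n = 6) dosed by oral gavage at 240 mg/kg daily for 14 consecutive days. Blood taken predose and at 0.25–24 h on days 1 and 14, plasma stored at −20 °C, analysed by validated LC/MS/MS. Half-life and AUC by model-independent methods; Cmax and MRT read from concentration–time data.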

[3] = tested on: BT-474; assay: Induction of apoptosis in human BT474 cells at 1 uM incubated for 12 hrs by propidium iodide staining based flow cytometry (reference value: 1%); assay type: functional
[4] = target: T1, Epidermal growth factor receptor; conditions: A-431, 0.001 to 1 uM
[5] = tested on: BT-474; assay: Induction of cell cycle arrest in human BT474 cells assessed as accumulation at G2/M phase at 10 uM incubated for 12 hrs by propidium iodide staining based flow cytometry (reference value: 14%); assay type: functional
[6] = target: T2, Vascular endothelial growth factor receptor 2 (Homo sapiens, UniProt P35968); assay: Inhibition of KDR phosphorylation (unknown origin) expressed in human HUVEC at 0.001 to 1 uM incubated for 2 hrs by Western blot method; assay type: cell-based
T2 sequence (P35968 whole entry): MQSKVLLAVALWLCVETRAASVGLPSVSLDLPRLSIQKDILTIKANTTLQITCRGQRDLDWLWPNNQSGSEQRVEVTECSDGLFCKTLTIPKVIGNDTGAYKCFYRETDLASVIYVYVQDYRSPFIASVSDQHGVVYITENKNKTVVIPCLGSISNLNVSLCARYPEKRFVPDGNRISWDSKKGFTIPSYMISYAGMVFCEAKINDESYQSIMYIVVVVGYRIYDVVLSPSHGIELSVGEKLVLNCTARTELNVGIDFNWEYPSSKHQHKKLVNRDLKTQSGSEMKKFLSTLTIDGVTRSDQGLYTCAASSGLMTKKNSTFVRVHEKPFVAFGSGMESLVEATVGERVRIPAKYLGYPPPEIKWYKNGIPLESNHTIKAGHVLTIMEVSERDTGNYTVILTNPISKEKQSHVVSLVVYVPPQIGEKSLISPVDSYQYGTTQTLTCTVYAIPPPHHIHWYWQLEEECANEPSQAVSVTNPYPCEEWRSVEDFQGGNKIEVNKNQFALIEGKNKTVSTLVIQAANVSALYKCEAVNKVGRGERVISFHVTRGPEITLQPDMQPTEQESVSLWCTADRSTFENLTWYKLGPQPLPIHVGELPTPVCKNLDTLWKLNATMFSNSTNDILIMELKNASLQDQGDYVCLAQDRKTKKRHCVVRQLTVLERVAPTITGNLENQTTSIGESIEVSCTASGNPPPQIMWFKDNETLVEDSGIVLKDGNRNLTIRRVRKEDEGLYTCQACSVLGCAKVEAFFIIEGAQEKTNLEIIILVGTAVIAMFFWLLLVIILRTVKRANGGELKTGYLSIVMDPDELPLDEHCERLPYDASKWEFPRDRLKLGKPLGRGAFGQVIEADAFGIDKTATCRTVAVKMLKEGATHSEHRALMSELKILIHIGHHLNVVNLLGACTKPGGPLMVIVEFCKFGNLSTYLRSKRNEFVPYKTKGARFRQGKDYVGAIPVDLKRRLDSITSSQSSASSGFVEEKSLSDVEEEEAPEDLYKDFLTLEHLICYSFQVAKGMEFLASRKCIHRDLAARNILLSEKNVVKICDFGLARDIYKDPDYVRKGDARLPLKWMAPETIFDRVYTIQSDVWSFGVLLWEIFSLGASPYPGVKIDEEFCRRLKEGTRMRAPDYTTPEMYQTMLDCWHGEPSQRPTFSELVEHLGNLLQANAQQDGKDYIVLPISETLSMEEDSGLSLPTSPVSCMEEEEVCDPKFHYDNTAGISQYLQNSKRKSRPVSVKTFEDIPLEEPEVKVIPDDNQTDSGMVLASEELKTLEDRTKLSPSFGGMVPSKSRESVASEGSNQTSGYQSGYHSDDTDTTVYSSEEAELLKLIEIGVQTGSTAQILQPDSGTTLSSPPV
Outline: (§2)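 Cells grown to half-confluence and serum-starved 24 h, then treated 2 h at 0.001, 0.01, 0.1 and 1 µM. Afterwards stimulated at 37 °C with 20 ng/ml SCF-1, PDGF-BB or VEGF as appropriate to the receptor. Phosphorylation assessed by western blot.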

[7] = tested on: BT-474; assay: Induction of cell cycle arrest in human BT474 cells assessed as accumulation at S phase at 1 uM incubated for 12 hrs by propidium iodide staining based flow cytometry (reference value: 19%); assay type: functional
[8] = target: T3, Receptor tyrosine-protein kinase erbB-2 (Homo sapiens, UniProt P04626); conditions: BT-474, 0.001 to 1 uM
T3 sequence (P04626 whole entry): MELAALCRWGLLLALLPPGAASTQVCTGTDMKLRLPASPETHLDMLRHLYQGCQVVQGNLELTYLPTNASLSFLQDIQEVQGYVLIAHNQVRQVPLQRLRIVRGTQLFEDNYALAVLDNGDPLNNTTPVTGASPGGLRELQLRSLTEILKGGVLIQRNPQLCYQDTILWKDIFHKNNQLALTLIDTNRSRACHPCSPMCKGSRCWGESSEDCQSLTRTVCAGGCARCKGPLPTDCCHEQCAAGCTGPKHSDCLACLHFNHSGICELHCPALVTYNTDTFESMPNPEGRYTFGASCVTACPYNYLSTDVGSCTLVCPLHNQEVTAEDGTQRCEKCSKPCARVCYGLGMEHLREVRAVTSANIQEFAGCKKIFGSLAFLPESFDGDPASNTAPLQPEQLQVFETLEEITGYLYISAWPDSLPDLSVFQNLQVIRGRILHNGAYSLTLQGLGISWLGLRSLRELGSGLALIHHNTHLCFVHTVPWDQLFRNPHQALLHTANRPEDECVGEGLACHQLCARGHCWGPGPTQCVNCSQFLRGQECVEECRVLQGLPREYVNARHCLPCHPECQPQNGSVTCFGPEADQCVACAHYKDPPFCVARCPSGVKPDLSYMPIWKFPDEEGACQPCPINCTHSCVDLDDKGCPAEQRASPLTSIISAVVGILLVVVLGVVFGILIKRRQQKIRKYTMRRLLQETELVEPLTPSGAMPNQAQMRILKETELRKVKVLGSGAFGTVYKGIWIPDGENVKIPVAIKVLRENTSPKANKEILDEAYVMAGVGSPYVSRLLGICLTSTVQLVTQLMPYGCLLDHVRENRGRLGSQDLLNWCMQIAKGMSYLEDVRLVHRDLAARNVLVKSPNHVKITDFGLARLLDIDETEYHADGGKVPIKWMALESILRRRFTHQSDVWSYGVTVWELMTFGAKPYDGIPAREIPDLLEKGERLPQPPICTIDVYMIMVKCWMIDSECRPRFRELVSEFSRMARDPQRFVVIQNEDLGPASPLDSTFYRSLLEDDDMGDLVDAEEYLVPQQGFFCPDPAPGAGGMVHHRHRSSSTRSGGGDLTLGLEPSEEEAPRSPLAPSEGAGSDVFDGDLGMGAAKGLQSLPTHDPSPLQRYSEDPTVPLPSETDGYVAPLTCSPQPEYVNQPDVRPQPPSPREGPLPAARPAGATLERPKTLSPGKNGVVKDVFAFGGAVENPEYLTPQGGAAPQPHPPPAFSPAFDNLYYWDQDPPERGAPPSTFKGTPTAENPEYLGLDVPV

[9] = tested on: BT-474; assay: Induction of cell cycle arrest in human BT474 cells assessed as accumulation at G2/M phase at 0.001 uM incubated for 12 hrs by propidium iodide staining based flow cytometry (reference value: 14%); assay type: functional
[10] = cells; conditions: Homo sapiens, SK-OV-3, 72 h
[11] = target: T3, Receptor tyrosine-protein kinase erbB-2; conditions: BT-474, 0.001 to 1 uM; remark: listed apart in the source
[12] = tested on: MDA-MB-231; assay: cells; conditions: Homo sapiens, MDA-MB-231, 72 h
[13] = tested on: NCI-H460; assay: cells; conditions: Homo sapiens, NCI-H460, 72 h
[14] = tested on: BT-474; assay: Induction of apoptosis in human BT474 cells at 0.1 uM incubated for 12 hrs by propidium iodide staining based flow cytometry (reference value: 1%); assay type: functional
[15] = target: T4, Platelet-derived growth factor receptor beta (Homo sapiens, UniProt P09619); assay: Inhibition of PDGFRbeta (unknown origin) by ELISA method
T4 sequence (P09619 whole entry): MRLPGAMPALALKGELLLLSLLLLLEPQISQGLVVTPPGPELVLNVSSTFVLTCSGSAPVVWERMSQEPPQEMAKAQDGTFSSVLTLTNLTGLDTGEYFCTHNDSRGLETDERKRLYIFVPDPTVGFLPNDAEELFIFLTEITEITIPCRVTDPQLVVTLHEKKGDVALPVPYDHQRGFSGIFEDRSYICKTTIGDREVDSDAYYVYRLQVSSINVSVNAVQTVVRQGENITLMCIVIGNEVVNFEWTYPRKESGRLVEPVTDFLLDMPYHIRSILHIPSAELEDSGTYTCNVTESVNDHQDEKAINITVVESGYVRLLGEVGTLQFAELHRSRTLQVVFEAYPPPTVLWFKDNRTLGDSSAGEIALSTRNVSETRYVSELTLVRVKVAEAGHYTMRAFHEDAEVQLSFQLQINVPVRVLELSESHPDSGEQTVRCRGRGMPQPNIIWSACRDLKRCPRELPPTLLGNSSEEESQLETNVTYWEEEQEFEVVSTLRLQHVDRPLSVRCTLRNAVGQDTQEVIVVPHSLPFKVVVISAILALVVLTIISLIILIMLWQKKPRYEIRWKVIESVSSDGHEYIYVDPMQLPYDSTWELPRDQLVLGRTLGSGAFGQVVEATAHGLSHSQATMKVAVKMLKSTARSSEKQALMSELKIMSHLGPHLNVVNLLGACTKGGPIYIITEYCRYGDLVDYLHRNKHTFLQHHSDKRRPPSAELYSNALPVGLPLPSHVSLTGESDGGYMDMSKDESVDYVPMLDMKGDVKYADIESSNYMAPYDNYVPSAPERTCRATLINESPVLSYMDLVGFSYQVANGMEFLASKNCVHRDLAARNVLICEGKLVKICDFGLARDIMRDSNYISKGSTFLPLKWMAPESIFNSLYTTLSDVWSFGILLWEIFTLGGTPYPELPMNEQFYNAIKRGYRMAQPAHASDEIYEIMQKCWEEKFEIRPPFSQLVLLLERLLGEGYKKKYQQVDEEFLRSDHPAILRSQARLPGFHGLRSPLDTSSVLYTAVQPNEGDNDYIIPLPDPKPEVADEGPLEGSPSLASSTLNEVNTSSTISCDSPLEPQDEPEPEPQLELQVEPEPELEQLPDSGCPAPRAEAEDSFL
Outline: (§3)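 Phosphotyrosine ELISA with purified kinase (20 ng) and 5 µM ATP in buffer (50 mM HEPES pH 7.4, 20 mM MgCl2, 0.1 mM MnCl2, 0.2 mM Na3VO4, 1 mM DTT), 1 h at 37 °C, DMSO ≤1%. Detection by PY99 antibody, then HRP anti-mouse IgG with o-phenylenediamine, A490. IC50 by Logit from at least three independent tests.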

[16] = tested on: BT-474; assay: Induction of cell cycle arrest in human BT474 cells assessed as accumulation at G2/M phase at 1 uM incubated for 12 hrs by propidium iodide staining based flow cytometry (reference value: 14%); assay type: functional
[17] = tested on: BT-474; assay: Induction of cell cycle arrest in human BT474 cells assessed as accumulation at S phase at 0.001 uM incubated for 12 hrs by propidium iodide staining based flow cytometry (reference value: 19%); assay type: functional
[18] = Tmax in Beagle dog at 240 mg/kg, po dosed for 14 days by LC/MS/MS method; assay type: ADME, organism-based, Canis lupus familiaris; set-up: dose 240 mg/kg, route oral; conditions: in vivo
Outline: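 Beagle dogs (n = 6) given 240 mg/kg daily by oral gavage for 14 consecutive days. On days 1 and 14, blood taken predose and at 0.25–24 h post-dose. Plasma held at -20 °C, then quantified by validated LC/MS/MS. Tmax taken directly from the plasma concentration-time data.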

[19] = target: Mast/stem cell growth factor receptor Kit (Homo sapiens, UniProt P10721); assay: Inhibition of c-KIT phosphorylation (unknown origin) expressed in human NCI-H526 cells at 0.001 to 1 uM incubated for 2 hrs by Western blot method; assay type: cell-based; outline: as §2
[20] = tested on: BT-474; assay: Induction of cell cycle arrest in human BT474 cells assessed as accumulation at S phase at 0.1 uM incubated for 12 hrs by propidium iodide staining based flow cytometry (reference value: 19%); assay type: functional
[21] = Cytotoxicity against human SKBR3 cells assessed as inhibition of cell growth after 72 hrs by sulforhodamine B assay; assay type: functional, cell-based; conditions: SK-BR-3, 72 h
Outline: (§4)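 Cells grown in RPMI-1640 with 5% FBS and plated at 5.0×10^4/ml. Next day exposed to 0.5–5000 ng/ml for 3 days. Survival read by sulforhodamine B staining. IC50 taken from growth curves; mean of at least three determinations.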

[22] = target: T4, Platelet-derived growth factor receptor beta; conditions: U-87MG ATCC, 0.001 to 1 uM
[23] = Cmax in Beagle dog at 240 mg/kg, po administered as single dose measured after 0.25 to 24 hrs post dose by LC/MS/MS method; assay type: ADME, organism-based, Canis lupus familiaris; set-up: dose 240 mg/kg, route oral; conditions: in vivo
Outline: (§5)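 Single oral gavage of 240 mg/kg to beagle dogs (n = 6). Blood sampled at 0.25–24 h, kept on ice, centrifuged within 1 h (1000 × g, 4 °C, 15 min), plasma stored at −20 °C. Drug quantified by validated LC/MS/MS. AUC0–24 from non-compartmental analysis; Cmax and MRT taken directly from concentration–time data.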

[24] = Clearance in Beagle dog at 240 mg/kg, po dosed for 14 days by LC/MS/MS method; assay type: ADME, organism-based, Canis lupus familiaris; set-up: dose 240 mg/kg, route oral; conditions: in vivo; outline: as §1
[25] = tested on: MRC5; assay: cells; conditions: Homo sapiens, MRC5, 72 h
[26] = target: T2, Vascular endothelial growth factor receptor 2; assay: Inhibition of KDR (unknown origin) by ELISA method; outline: as §3
[27] = tested on: A-431; assay: Cytotoxicity against human A431 cells assessed as inhibition of cell growth after 72 hrs by sulforhodamine B assay; assay type: functional, cell-based; conditions: A-431, 72 h; outline: as §4
[28] = target: T3, Receptor tyrosine-protein kinase erbB-2; assay: Inhibition of HER2 (unknown origin) assessed as reduction in autophosphorylation by ELISA method; outline: as §3
[29] = AUC (0 to 24 hrs) in Beagle dog at 240 mg/kg, po administered as single dose measured after 0.25 to 24 hrs post dose by LC/MS/MS method; assay type: ADME, organism-based, Canis lupus familiaris; set-up: time < 24 hr, dose 240 mg/kg, route oral; conditions: plasma; outline: as §5

T1 sequence (P00533 whole entry): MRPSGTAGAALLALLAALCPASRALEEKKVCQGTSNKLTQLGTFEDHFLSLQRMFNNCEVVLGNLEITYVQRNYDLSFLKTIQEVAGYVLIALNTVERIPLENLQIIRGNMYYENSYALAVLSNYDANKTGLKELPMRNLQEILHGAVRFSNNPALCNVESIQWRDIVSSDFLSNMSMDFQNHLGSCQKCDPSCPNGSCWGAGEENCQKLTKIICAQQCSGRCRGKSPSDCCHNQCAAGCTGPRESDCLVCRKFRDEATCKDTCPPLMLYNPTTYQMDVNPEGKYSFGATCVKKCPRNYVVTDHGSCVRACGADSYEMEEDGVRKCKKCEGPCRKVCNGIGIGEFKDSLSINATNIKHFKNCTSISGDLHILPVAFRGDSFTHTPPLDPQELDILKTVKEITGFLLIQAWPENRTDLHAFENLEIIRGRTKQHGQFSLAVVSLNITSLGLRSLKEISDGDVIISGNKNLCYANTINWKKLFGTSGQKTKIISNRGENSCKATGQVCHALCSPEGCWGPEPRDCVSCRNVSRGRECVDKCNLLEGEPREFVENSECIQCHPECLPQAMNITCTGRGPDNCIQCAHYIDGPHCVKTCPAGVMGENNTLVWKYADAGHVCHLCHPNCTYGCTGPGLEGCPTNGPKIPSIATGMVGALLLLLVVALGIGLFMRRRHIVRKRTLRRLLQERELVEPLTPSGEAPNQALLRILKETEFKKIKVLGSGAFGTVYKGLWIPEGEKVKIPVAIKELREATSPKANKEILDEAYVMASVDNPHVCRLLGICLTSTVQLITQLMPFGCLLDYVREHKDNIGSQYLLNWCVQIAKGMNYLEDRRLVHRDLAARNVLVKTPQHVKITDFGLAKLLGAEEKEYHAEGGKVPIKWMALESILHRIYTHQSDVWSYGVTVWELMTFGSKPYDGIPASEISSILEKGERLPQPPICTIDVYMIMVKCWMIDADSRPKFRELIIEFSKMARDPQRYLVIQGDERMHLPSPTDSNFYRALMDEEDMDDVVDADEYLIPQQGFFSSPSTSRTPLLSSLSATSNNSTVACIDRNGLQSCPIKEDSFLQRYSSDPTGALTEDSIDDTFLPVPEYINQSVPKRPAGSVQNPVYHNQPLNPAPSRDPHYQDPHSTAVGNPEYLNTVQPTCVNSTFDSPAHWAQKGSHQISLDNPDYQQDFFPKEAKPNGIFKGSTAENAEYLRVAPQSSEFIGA

CN(C)[C@H](CS(C)(=O)=O)c1ccc(-c2ccc3ncnc(Nc4ccc(OCc5cccc(F)c5)c(Cl)c4)c3c2)o1
IC50 [1]: 4.1 nM
AUC(0-inf) [2]: 30600 ng·h/mL
Activity [3]: 5%
inhibition [4]: Dose-dependent effect
Activity [5]: 12%
inhibition [6]: inactive
Activity [7]: 6%
inhibition [8]: Dose-dependent effect
Activity [9]: 14%
IC50 [10]: 440 nM
inhibition [11]: Dose-dependent effect
IC50 [12]: 95300 nM
IC50 [13]: > 100000 nM
Activity [14]: 4%
IC50 [15]: > 200000 nM
Activity [16]: 12%
Activity [17]: 16%
Tmax [18]: 4.5 h
inhibition [19]: inactive
Activity [20]: 5%
IC50 [21]: 18.4 nM
inhibition [22]: inactive
Cmax [23]: 3100 ng/mL
CL/F [24]: 432 mL/min
IC50 [25]: > 100000 nM
IC50 [26]: > 200000 nM
IC50 [27]: 634 nM
IC50 [28]: 0.5 nM
AUC(0-t) at 24 h [29]: 29800 ng·h/mL
